Screening results from PubChem BioAssay.
PglD inh – PglD (C. jejuni) enzyme inhibition | purified PglD enzyme, DTNB colorimetric CoA detection | inhibition, % at 12.5 µM | 360,000 tested, 0.098% active | AID 602405; in the data active means inhibition above about 16%, passing the limit was not always enough; inconclusive means no clear call, values can overlap the other calls
FN deposit inh – fibronectin deposition inhibition; AH1F fibroblasts, Alexa488-fibronectin deposition fluorescence, overnight; inhibition, % at 12.6 µM; 350,000 tested, 0.086% active;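 active means mean inhibition across replicates of 30% or more, regardless of how many single replicates reach that level; inconclusive means mean under 30% yet at least half of replicates reach 30%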;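 further: positive control wells lacked labelled fibronectin entirely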
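Material: AH1F fibroblast monolayer depositing Alexa488-labelled fibronectin into matrix | Input: 10000 AH1F cells/well | Medium: DMEM plus 2% serum, read in PBS | Reagent: Alexa488-fibronectin, 24 nM final in well | Compound dosing: One dose per compound, pinned | Schedule: 1 h adhesion, overnight exposure | Measured by: Fluorescence at 485 nm excitation, 525 nm emission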
PGC1a acetyl inh – modulators of PGC1a acetylation. U2OS PGC1a acetylation, AlphaScreen anti-acetyl-lysine; with virally co-expressed GCN5 acetyltransferase. inhibition, % at 15.6 µM. 350,000 tested, 0.17% active. AID 651687;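 active means every replicate shows inhibition of at least 40%; inconclusive means mean inhibition at least 40% but some replicate below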;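 further: 0% = neutral control wells and 100% = positive control wells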
HIV Env fusion – inhibitors of HIV Env-mediated cell fusion. 360,000 tested, 1.1% active. inhibition, % at 12.3 µM. HeLa-JRFL Env/CEM21 cell fusion, luciferase;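 active means mean replicate inhibition score of at least 50 and every replicate individually at or above 50; inconclusive means only one of the two criteria met; inactive means mean below 50 and not all replicates reaching 50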;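 further: 0% = plate neutral controls and 100% = maraviroc near 300 nM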
Ecoli rRNA inh – inhibitors of bacterial rRNA selective over humanized ribosomes | E. coli WT GFP vs humanized-ribosome RFP mutants, fluorescence, 24 h; active compounds read low; DMSO median 0, no signal -100 | AID 720706 | 350,000 tested, 1.6% active | GFP signal change (wild-type ribosome), % (concentration not given with the values);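 active means significant combined selectivity score with lowered wild-type GFP, culture density cut under 30%, mutant RFP and density less affected; inactive means any of these conditions unmet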
DENV2 CPE – protects cells from dengue virus 2 cytopathic effect; 350,000 tested, 1.7% active; DENV2-infected cells, cytopathic effect rescue, plate reader; CPE inhibition, % at 9.99 µM; AID 651640; in the data active means CPE inhibition above about 20%, passing the limit was not always enough; inconclusive means no clear call, values can overlap the other calls; tested in BHK-21 cells;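 further: 0% = median of neutral control wells and 100% = median of positive control wells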
Numbers without * were called inactive; ? = inconclusive; . = no result shown; ! = not active in a repeat; [ ] = remark or other dose. Hits are enriched below; roughly 3.5% of the tested compounds scored in any of these assays.

SMILES	PglD inh	FN deposit inh	PGC1a acetyl inh	HIV Env fusion	Ecoli rRNA inh	DENV2 CPE
COc1cc2c(cc1OC)C(=O)N1[C@H]3c4ccccc4OC[C@@H]3[C@H](c3ccccc3)[C@]1(C)C(=O)N2	1	-10	.	66*	2	?
CCNC(=S)N(CCc1c(C)[nH]c2ccc(C)cc12)Cc1cccnc1	-6	5	-21	26	-4	11
CCC(=O)N1[C@@H]2c3ccc(-c4ccccc4)c(=O)n3C[C@@H]2[C@@H](CO)[C@@H]1C(=O)N1CCCCC1	4	.	.	.	-2	11
CC(C)CC#Cc1ccc2c(c1)O[C@H](CN(C)C(=O)c1cnccn1)[C@@H](C)CN([C@@H](C)CO)S2(=O)=O	0	.	-4	.	-4	2
O=C1NC[C@H](c2ccccc2)OC(=O)[C@H](Cc2ccc(F)cc2)C/C=C\C[C@@H]1CC(=O)N(CCO)Cc1ccccc1	-2	4	1	0	-13	-7
C[C@H]1CN([C@@H](C)CO)S(=O)(=O)c2ccc(-c3ccccc3F)cc2O[C@H]1CN(C)Cc1ccncc1	0	-14	-1	-3[16.7 µM]	-46	21*
OC[C@@H]1[C@@H](c2ccc(C3=CCCC3)cc2)[C@@H]2CN(CCC(F)(F)F)CCCCN12	0	.	2	.	.	0
CO[C@H]1CC[C@@H]2CCN(C)C(=O)[C@@H](C)[C@H](OC)CN(C)C(=O)c3cccc(C#N)c3OC[C@H]1O2	-1	1	9	-13[16.7 µM]	5	-3
Cc1ccccc1S(=O)(=O)N1CC(=O)N2[C@H](CO)[C@@H](c3ccc(C#CCC(C)C)cc3)[C@H]2C1	.	.	5	.	-3	?
CC(C)NC(=O)N(C)C[C@H]1Oc2cc(C#Cc3ccccn3)ccc2S(=O)(=O)N([C@@H](C)CO)C[C@@H]1C	-2	.	-3	-22[16.7 µM]	-2	-8
CCn1c(=O)n(CC(=O)NCc2ccco2)c(=O)c2ccccc21	2	.	8	.	.	.
C[C@H](CO)N1C[C@H](C)[C@@H](CN(C)S(=O)(=O)c2ccc(Cl)cc2)OCCCC[C@H](C)Oc2ccc(NC(=O)Nc3ccc4c(c3)OCO4)cc2C1=O	-4	-4	-4	0[16.7 µM]	3	-18
C[C@@H]1CCCCO[C@@H](CN(C)Cc2ccc(C(F)(F)F)cc2)[C@@H](C)CN([C@H](C)CO)C(=O)c2cc(NS(C)(=O)=O)ccc2O1	-1	.	-3	-1[16.7 µM]	-1	?
CCCN1[C@H](C(=O)N[C@@H](C)c2ccccc2)[C@@H](CO)[C@@H]2Cn3c(ccc(-c4cccc(F)c4)c3=O)[C@@H]21	6	.	.	64*[16.7 µM]	-13	2
Cc1c(C#N)c(O)n(C)c(=O)c1N=Nc1ccc(S(N)(=O)=O)cc1	.	-19	.	-125	23	6
Cc1cc2c(=O)n(Cc3ccco3)c(SCC(=O)c3ccc(Cl)s3)nc2s1	-1	.	7	76*	.	.
CN1[C@@H]2c3ccc(C4=CCCC4)c(=O)n3C[C@H]1[C@H](CO)[C@H]2C(=O)N1CCCCC1	-2	.	.	.	1	-16
C[C@H]1CN([C@@H](C)CO)C(=O)Cc2cc(NS(=O)(=O)c3ccccc3)ccc2O[C@@H]1CN(C)Cc1ccc(Cl)c(Cl)c1	15	.	28	58*[16.7 µM]	-2	-7
CC(=O)N(CCOc1ccccc1)CCOc1ccccc1	.	4	.	-36	-23*	-5
Nc1cc(N)c2c(c1)C(=O)c1ccccc1-2	-3	11	16	-25	-8	?
COc1ccc(-c2nc(C)ncc2-c2ccccc2)c(O)c1	5	-2	-5	13	-28*	-3
Cc1cc(Cl)c(S(=O)(=O)N2CCCCCC2)cc1OCC(=O)NC1CCCCC1	-1	-4	4	51*	.	.
Cc1cccc(C)c1NC(=O)c1cccnc1	1	-1	-5	-8	22	-9
COc1ccc2c3c([nH]c2c1)[C@H](CO)N(C(=O)CN(C)C)CC31CN(Cc2ccccc2Cl)C1	.	.	-36	.	-12	33*
Cc1cc(C(=O)Nc2cccc3c2O[C@@H](CN(C)Cc2ccc(C(F)(F)F)cc2)[C@@H](C)CN([C@@H](C)CO)C3=O)n(C)n1	1	.	3	-2[16.7 µM]	-6	-5
SMILES	PglD inh	FN deposit inh	PGC1a acetyl inh	HIV Env fusion	Ecoli rRNA inh	DENV2 CPE
Cc1ccc(C(=O)Nc2ccccc2C(=O)O)cc1S(=O)(=O)Nc1ccc(Br)cc1	.	3	0	6	-36*	7
CC(=O)Nc1ccc(N(CC(O)Cn2c3ccccc3c3ccccc32)S(=O)(=O)c2ccc(C)cc2)cc1 (stereo not given)	-12	6	.	105*	1	-6
CC(C)C[C@@H](COc1ccccc1)N1CCN(CCc2ccccc2)CCC1=O	1	4	.	16	-52	101*
CO[C@H]1CN(C)C(=O)c2ccc(NC(=O)c3cc(C)on3)cc2OC[C@@H](C)N(C)C[C@@H]1C	2	1	-19	11[16.7 µM]	-1	21*
O=C(Nc1cccc(F)c1)N1C[C@H]2[C@@H](c3ccccc31)[C@H](CO)N2C(=O)Cc1ccccn1	-5	1	-7	.	-3	8
C[C@H](C(=O)N(C)C[C@H]1OCc2ccccc2-c2ccccc2C(=O)N([C@@H](C)CO)C[C@H]1C)c1ccccc1	1	-3	-3	21[16.7 µM]	1	-1
CCN(CC)C(=O)COc1ccc2c(-c3ccc(OC)cc3)cc(=O)oc2c1	2	-6	.	-6	-22*	12
COC(=O)C[C@@H]1CC[C@H]2[C@@H](COc3ccc(NC(=O)NCc4ccccc4)cc3C(=O)N2C)O1	-3	2	0	9[16.7 µM]	2	-2
COc1ccc(S(=O)(=O)Nc2ccc3c(c2)C(=O)N([C@H](C)CO)C[C@H](C)[C@H](CN(C)S(C)(=O)=O)OCCCC[C@H](C)O3)cc1	-1	.	-2	-7[16.7 µM]	-3	-6
C[C@@H]1CN([C@@H](C)CO)C(=O)Cc2cc(NC(=O)C3CCCCC3)ccc2O[C@@H]1CN(C)S(=O)(=O)c1cccs1	3	.	-4	21[16.7 µM]	-3	-1
CC[C@H](C)C1OC(=O)[C@@H](C)[C@@H](CC)NC(=O)[C@H](C)N(C)C(=O)C(C)(C)C(=O)C(C)NC(=O)[C@H](Cc2ccc(OC)cc2)N(C)C(=O)[C@H](C(C)C)N(C)C(=O)CNC(=O)[C@H](CC(C)C)N(C)C(=O)CNC1=O (stereo not given in full)	5	.	74*	.	.	.
Cc1ccc(S(=O)(=O)Nc2c(C)cc([N+](=O)[O-])cc2C)cc1	.	-5	.	?	-22*	-7
CC1(C)CC[C@]2(C(=O)n3ccnc3)CC[C@]3(C)[C@H](C(=O)C=C4[C@@]5(C)C=C(C#N)C(=O)C(C)(C)[C@@H]5CC[C@]43C)[C@@H]2C1	.	0	.	109*	1	-6
COC(=O)c1c(C)nc(C)c(C(=O)OC)c1-c1ccc(OC)cc1	.	6	.	0	-7	-4
COCC(=O)N1CC2(CCN(C(=O)NC(C)C)CC2)c2c(n(C)c3cc(OC)ccc23)[C@@H]1CO	.	.	1	.	1	3
Cc1ccc(C(=O)CC(=O)c2cccc(F)c2)c(O)c1	-3	-13	2	61*	.	.
CC1CCN(S(=O)(=O)c2ccc(C(=O)Nc3nnc(C4=COCCO4)o3)cc2)CC1	0	1	2	2	-23*	-3
COc1ccc(S(=O)(=O)N2CCCCCC2)cc1C(=O)N(C)Cc1ccc(F)cc1	.	3	.	15	-8	3
